# Laboratory results from ChEMBL document CHEMBL1817567, “Design of benzimidazole- and benzoxazole-2-thione derivatives as inhibitors of bacterial hyaluronan lyase” (Eur J Med Chem, 2011).
# The source made the active and inactive calls. The calls are words filed in the database; no cut-off is given here.
# Key:
# Streptococcus agalactiae [1] = experiment: Inhibition of Streptococcus agalactiae 4755 hyaluronidase at 150 uM after 30 mins at pH 5.0 by turbidimetric analysis
# In short: (§1)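 SagHyal4755 (2.9 ng) with BSA and hyaluronan (2 mg/ml stock) in citrate–phosphate/NaCl buffer pH 5.0, 3.8% DMSO final, 30 min at 37 °C. Stopped by alkaline 2.5% CTAB, then 20 min at 25 °C. Residual-substrate turbidity read at 600 nm; no-inhibitor sample = 100%, no-enzyme sample = 0% activity. Enzyme-free compound controls were run.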
# Streptococcus agalactiae [2] = experiment: Inhibition of Streptococcus agalactiae 4755 hyaluronidase at 300 uM after 3 hrs at pH 7.4 by turbidimetric analysis
# In short: (§2)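 Same turbidimetric hyaluronan-lyase assay at pH 7.4 (citrate–phosphate/NaCl): SagHyal4755 2.9 ng, hyaluronan (2 mg/ml stock), BSA, 3.8% DMSO final, 3 h at 37 °C. CTAB (2.5%, in 0.5 M NaOH) precipitation, 20 min at 25 °C, A600. Activity scaled between no-inhibitor and no-enzyme samples.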
# [3] = molecular target: T1, Hyaluronidase (Bos taurus) (UniProt Q8SQG8+Q5E985); experiment: Inhibition of bovine testes hyaluronidase at 200 uM after 30 mins at pH 5 by turbidimetric analysis; format: protein assay
# [4] = molecular target: T1, Hyaluronidase (Bos taurus); experiment: Inhibition of bovine testes hyaluronidase at 380 uM after 30 mins at pH 5 by turbidimetric analysis; format: protein assay
# [5] = molecular target: T1, Hyaluronidase (Bos taurus); experiment: Inhibition of bovine testes hyaluronidase at 49 uM after 30 mins at pH 5 by turbidimetric analysis; format: protein assay
# [6] = molecular target: T1, Hyaluronidase (Bos taurus); experiment: Inhibition of bovine testes hyaluronidase at 4200 uM after 30 mins at pH 5 by turbidimetric analysis; format: protein assay
# [7] = molecular target: T1, Hyaluronidase (Bos taurus); experiment: Inhibition of bovine testes hyaluronidase at 460 uM after 30 mins at pH 5 by turbidimetric analysis; format: protein assay
# [8] = molecular target: T1, Hyaluronidase (Bos taurus); experiment: Inhibition of bovine testes hyaluronidase at 180 uM after 30 mins at pH 5 by turbidimetric analysis; format: protein assay
# [9] = molecular target: T1, Hyaluronidase (Bos taurus); experiment: Inhibition of bovine testes hyaluronidase at 190 uM after 30 mins at pH 5 by turbidimetric analysis; format: protein assay
# [10] = molecular target: T1, Hyaluronidase (Bos taurus); experiment: Inhibition of bovine testes hyaluronidase at 170 uM after 30 mins at pH 5 by turbidimetric analysis; format: protein assay
# [11] = molecular target: T1, Hyaluronidase (Bos taurus); experiment: Inhibition of bovine testes hyaluronidase at 100 uM after 30 mins at pH 5 by turbidimetric analysis; format: protein assay
# [12] = molecular target: T1, Hyaluronidase (Bos taurus); experiment: Inhibition of bovine testes hyaluronidase at 400 uM after 30 mins at pH 5 by turbidimetric analysis; format: protein assay
# [13] = molecular target: T1, Hyaluronidase (Bos taurus); experiment: Inhibition of bovine testes hyaluronidase at 3800 uM after 30 mins at pH 5 by turbidimetric analysis; format: protein assay
# [14] = molecular target: T1, Hyaluronidase (Bos taurus); experiment: Inhibition of bovine testes hyaluronidase at 130 uM after 30 mins at pH 5 by turbidimetric analysis; format: protein assay
# [15] = molecular target: T1, Hyaluronidase (Bos taurus); experiment: Inhibition of bovine testes hyaluronidase at 63 uM after 30 mins at pH 5 by turbidimetric analysis; format: protein assay
# [16] = molecular target: T1, Hyaluronidase (Bos taurus); experiment: Inhibition of bovine testes hyaluronidase at 80 uM after 30 mins at pH 5 by turbidimetric analysis; format: protein assay
# [17] = molecular target: T1, Hyaluronidase (Bos taurus); experiment: Inhibition of bovine testes hyaluronidase at 2000 uM after 30 mins at pH 5 by turbidimetric analysis; format: protein assay
# [18] = molecular target: T1, Hyaluronidase (Bos taurus); experiment: Inhibition of bovine testes hyaluronidase at 150 uM after 30 mins at pH 5 by turbidimetric analysis; format: protein assay
# [19] = Aqueous solubility of the compound in water; format: physicochemical
# In short: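 Turbidity at 600 nm of test compound in DMSO added to citrate–phosphate buffer (pH 5 and pH 7.4), water and BSA (0.2 mg/ml stock), at various concentrations, read against a water reference. Enzyme testing used only concentrations showing no turbidity.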
# Hyaluronidase = molecular target: T2, Hyaluronidase (Bos taurus, UniProt Q8SQG8+Q5E985); experiment: Inhibition of bovine testes hyaluronidase after 30 mins at pH 5 by turbidimetric analysis; format: protein assay
# T2 sequence (Q8SQG8 whole entry): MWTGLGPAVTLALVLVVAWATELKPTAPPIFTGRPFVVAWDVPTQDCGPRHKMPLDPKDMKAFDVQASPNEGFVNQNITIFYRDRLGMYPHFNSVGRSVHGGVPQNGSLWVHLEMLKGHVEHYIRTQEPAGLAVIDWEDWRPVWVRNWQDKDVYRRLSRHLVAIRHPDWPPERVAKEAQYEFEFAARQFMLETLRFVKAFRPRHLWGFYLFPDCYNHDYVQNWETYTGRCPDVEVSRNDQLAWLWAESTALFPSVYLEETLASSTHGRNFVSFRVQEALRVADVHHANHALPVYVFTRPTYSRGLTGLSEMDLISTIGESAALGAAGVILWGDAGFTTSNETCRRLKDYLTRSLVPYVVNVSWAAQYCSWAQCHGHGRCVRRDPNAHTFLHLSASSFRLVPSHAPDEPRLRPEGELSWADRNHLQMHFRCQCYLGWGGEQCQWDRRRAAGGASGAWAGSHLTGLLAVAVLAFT
# T2 sequence (Q5E985 whole entry): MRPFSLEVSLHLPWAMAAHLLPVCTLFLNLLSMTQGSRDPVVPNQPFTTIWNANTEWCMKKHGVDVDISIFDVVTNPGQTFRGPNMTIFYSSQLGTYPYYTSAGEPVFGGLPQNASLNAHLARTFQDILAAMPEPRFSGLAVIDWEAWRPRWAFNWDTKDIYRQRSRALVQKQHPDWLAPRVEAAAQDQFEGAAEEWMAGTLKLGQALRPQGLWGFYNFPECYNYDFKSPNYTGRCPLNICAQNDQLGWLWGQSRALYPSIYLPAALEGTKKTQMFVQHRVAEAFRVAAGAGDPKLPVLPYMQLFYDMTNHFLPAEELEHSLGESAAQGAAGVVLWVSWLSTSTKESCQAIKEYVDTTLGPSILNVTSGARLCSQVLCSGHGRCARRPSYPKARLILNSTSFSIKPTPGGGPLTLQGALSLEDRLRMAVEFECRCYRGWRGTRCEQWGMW
# [20] = Inhibition of Streptococcus agalactiae 4755 hyaluronidase at pH 7.4 after 3 hrs by turbidimetric analysis; in short: as §2
# [21] = Inhibition of Streptococcus agalactiae 4755 hyaluronidase at pH 7.4; in short: as §2
# [22] = Inhibition of Streptococcus agalactiae 4755 hyaluronidase at pH 5.0; in short: as §1
# [23] = Inhibition of Streptococcus agalactiae 4755 hyaluronidase at pH 5.0 after 30 mins by turbidimetric analysis; in short: as §1
# [24] = Inhibition of Streptococcus agalactiae 4755 hyaluronidase after 30 mins by turbidimetric analysis; in short: as §1
# [25] = Inhibition of Streptococcus agalactiae hyaluronidase
# Streptococcus agalactiae [26] = experiment: Inhibition of Streptococcus agalactiae 4755 hyaluronidase at 1000 uM after 3 hrs at pH 7.4 by turbidimetric analysis; in short: as §2
# Streptococcus agalactiae [27] = experiment: Inhibition of Streptococcus agalactiae 4755 hyaluronidase at 400 uM after 30 mins at pH 5.0 by turbidimetric analysis; in short: as §1
inhibition [3],inhibition [4],inhibition [5],inhibition [6],inhibition [7],inhibition [8],inhibition [9],inhibition [10],inhibition [11],inhibition [12],inhibition [13],inhibition [14],inhibition [15],inhibition [16],inhibition [17],inhibition [18],solubility [19] [µM],IC50 [23] [µM],Compound,further results
inactive,inactive,inactive,inactive,inactive,inactive,inactive,inactive,inactive,inactive,inactive,inactive,inactive,inactive,inactive,inactive,150,–,CCCCCC(=O)n1c(=O)oc2ccccc21,inhibition (Streptococcus agalactiae [1]): inactive; inhibition (Streptococcus agalactiae [2]): inactive
–,–,–,–,–,–,–,–,–,–,–,–,–,–,–,–,–,–,Oc1ccc(-c2[nH]c3ccccc3c2-c2ccccc2)cc1,IC50 (Hyaluronidase): 107 µM
inactive,inactive,inactive,inactive,inactive,inactive,inactive,inactive,inactive,inactive,inactive,inactive,inactive,inactive,inactive,inactive,–,11,CCCCCCCCCCn1c(-c2ccc(OS(N)(=O)=O)cc2)cc2ccc(OS(N)(=O)=O)cc21,IC50 [20]: 16 µM; IC50 [21]: 16 µM; IC50 [22]: 11 µM
inactive,inactive,inactive,inactive,inactive,inactive,inactive,inactive,inactive,inactive,inactive,inactive,inactive,inactive,inactive,inactive,–,4.2,CCCCCCCCCCCCCCCC(=O)OC[C@H](O)[C@H]1OC(=O)C(O)=C1O [ASCORBYL PALMITATE],IC50 [24]: 4.2 µM
–,–,–,–,–,–,–,–,–,–,–,–,–,–,–,–,–,–,CC1(C)[C@@H](O)CC[C@]2(C)[C@H]3C(=O)C=C4[C@@H]5C[C@@](C)(C(=O)O)CC[C@]5(C)CC[C@@]4(C)[C@]3(C)CC[C@@H]12 [ENOXOLONE],IC50 [25]: 60 µM
inactive,inactive,inactive,inactive,inactive,inactive,inactive,inactive,inactive,inactive,inactive,inactive,inactive,inactive,inactive,inactive,400,–,CCn1c(=S)oc2ccccc21,inhibition (Streptococcus agalactiae [26]): 17%; inhibition (Streptococcus agalactiae [27]): 46%
